In ChEMBL document CHEMBL4513216, “Probing the Open Global Health Chemical Diversity Library for Multistage-Active Starting Points for Next-Generation Antimalarials” (ACS Infect Dis, 2020):

Experiment: Toxicity liver stage against HepG2, at 10uM
Assay type: cell-based
Set-up: test concentration 10 uM, cell line HepG2-A16-CD81EGFP
Conditions: human, HepG2-A16-CD81EGFP cells; read-out: INHIBITION
In short: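 Uninfected HepG2-A16-CD81EGFP cells, 3 × 10^3 per well, 1536-well, plated on prespotted compound at 10 μM final, parasite-free screening media added to match infected plates; puromycin 10 μM positive, DMSO 0.5% negative; run in parallel with 48 h PbLuc assay at 37 °C, 5% CO2; viability by CellTiter-Glo luminescence, normalized to controls.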

| SMILES | cytotoxicity at 10 µM |
| --- | --- |
| C(=C\c1ccccc1)/CNCC1CCc2nncn2C1 (configuration not stated) | 16.8% |
| COCCC(=O)N1C[C@H]2CCC[C@@]2(COC)C1 | 6.75% |
| Cc1cnc2[nH]c(C(F)(F)F)c(CN3CCCC(CO)C3)c2c1 (configuration not stated) | 8.48% |
| CN(Cc1nnc2ccccn12)C(=O)CC1CCCCC1 | 13.7% |
| NC1CCC(CN2CCCn3nc(CNC(=O)C4CCC4)cc3C2)CC1 (configuration not stated) | 4.03% |
| O=C(c1cccn1Cc1cccs1)N1CCN(C(=O)C2CC2)CC1 | -6.59% |
| Cc1nnc([C@@]23CCO[C@@H]2CCN(Cc2nccs2)C3)o1 | -104% |
| CCC(CNC(=O)NCc1cc[nH]n1)N1CCCC1 (configuration not stated) | -3.65% |
| CN(Cc1noc(C2CC2)n1)C1CCN(CCn2cc(C#N)cn2)C1 (configuration not stated) | -9.1% |
| NS(=O)(=O)c1ccc(NCc2ccco2)c2ncccc12 | -153% |
| CC(=O)N1CCCN(C(C)C(=O)Nc2ccnn2C(C)C)CC1 (configuration not stated) | -6.22% |
| N#Cc1ccc(CN(CCF)Cc2cccc(F)c2)cc1 | -4.11% |
| Cc1cc(CN(C)C(=O)NC2CCCC2)no1 | -5.85% |
| Cc1cnn(C2CN(CCCOc3ccc(C#N)cc3)C2)c1 | 4.09% |
| Cc1nc(CN2Cc3cn(C)nc3C(COCC3CC3)C2)cs1 (configuration not stated) | -68.9% |
| Cc1nc(N(C)C)nc(-c2cccc(-c3ccn(CCCO)n3)c2)c1C | -6.51% |
| CCOc1ncccc1NC(=O)N1CCCC(CNC(N)=O)C1 (configuration not stated) | -11.1% |
| CCCc1cc(C(=O)N2CCCC(n3ccnc3C)C2)[nH]n1 (configuration not stated) | -15.6% |
| CCCC(=O)NCCc1nc(N(C)C)ncc1-c1ccncc1 | 2.92% |
| CC(C)N1CCc2[nH]nc(C(=O)N3CCN(C)CC3)c2C1 | -3.75% |
| Cn1cc(CC2CCN(C(=O)NCCc3cccc(O)c3)C2)cn1 (configuration not stated) | 1.05% |
| Cc1ccc(OCC(=O)N2CCCC(n3nc(C)nc3C)C2)cc1 (configuration not stated) | -10.1% |
| CCN1C[C@H]2C3(CCN(C(C)=O)CC3)CC[C@@]2(C(=O)N(C)C)C1 | -104% |

| SMILES | cytotoxicity at 10 µM |
| --- | --- |
| CN(C)S(=O)(=O)N1CCC(c2cccc(Cc3ccccc3Cl)n2)CC1 | 55.9% |
| CN1CCCC(Cc2cncc(C(=O)NC3CC3)c2)C1 (configuration not stated) | -25.6% |
| Cc1cnn(C2CN(CC(=O)NCc3ccccn3)C2)c1 | -10.9% |
| Cc1ccccc1-c1cc(NC(=O)NC2CCC(O)CC2)n(CCO)n1 (configuration not stated) | 1.09% |
| COc1cccc2cc(CNC(=O)N3CCS(=O)(=O)CC3)oc12 | -19.3% |
| Cn1cnnc1SCc1cc2c(cc1Cl)OCO2 | 7.03% |
| CC(=O)c1c(F)cccc1NC1CCN(C(=O)CC(C)C)CC1 | 22.6% |
| Cc1ncc(CN2CCN(C(=O)N(C)C)[C@@H]3CS(=O)(=O)C[C@@H]32)cn1 | 7.86% |
| COCC(O)CN1CCC(NC(=O)c2ccccc2Cl)CC1 (configuration not stated) | -4.87% |
| Cc1cc(C(=O)N2CCCC(C(=O)c3cccs3)C2)c(=O)[nH]c1C (configuration not stated) | -7.01% |
| O=C(NCC(F)(F)C(F)F)c1ccncc1 | 10.3% |
| O=C(c1cccc2cccnc12)N1CCCN(c2cccnn2)CC1 | -3.2% |
| O=C(c1ccc(O)cc1)N1C[C@@H]2OCCN(c3ncccn3)[C@@H]2C1 | 6.72% |
| CCn1ccnc1CN1CCN(C(C)C(=O)NC2CCCC2)CC1 (configuration not stated) | -4.86% |
| C=C(C)COc1cccc(CNCCc2nc(N)cc(O)n2)c1 | -47.1% |
| O=c1cc(CN(Cc2ccco2)C2CC2)nc2ccc(Br)cn12 | 9.48% |
| Cc1csc(N2CCC(NCC3(O)CCc4ccccc43)CC2)n1 (configuration not stated) | 0.455% |
| Cc1cccc(NC(=O)[C@@H]2CCCN2Cc2ccc(C#N)cc2F)n1 | -5.64% |
| Cc1nccc(C2CCCN(S(=O)(=O)N3CCOCC3)C2)n1 (configuration not stated) | 6.08% |
| Cn1cncc1-c1nnc([C@H]2CCN(CC(C)(C)C)C2)o1 | 2.26% |
| CSc1nnc(C2CCN(C(=O)N3CCCC3)CC2)n1C(C)C | 8.54% |
| CN(C)CCN1CCOCC2(CCCN(C(=O)c3cccc(O)c3)C2)C1 (configuration not stated) | 11.7% |
| COc1cccn(CC(=O)N(C)CCOc2cc(C)cc(C)c2)c1=O | -10.6% |

| SMILES | cytotoxicity at 10 µM |
| --- | --- |
| CC(=O)N(c1ccc(C)cc1)c1nc(CN2CCCC(C)C2)cs1 (configuration not stated) | -6.71% |
| Cc1nn(C)c2nc(N(C)CCN(C)C3CCCC3)sc12 | 3.55% |
| COC(=O)c1cccc(C(=O)NCc2ccco2)n1 | 7.44% |
| Nc1nccc(NCc2cc3n(n2)CCCN(C2CCCCC2)C3)n1 | -16% |
| CN(CCN1CCN(c2ccccc2)CC1)C(=O)Nc1ccncc1 | 11.5% |
| CCOC(C(=O)N1CCn2c(C)nnc2C1)c1ccccc1 (configuration not stated) | 4.93% |
| O=C(CC1CN(Cc2ccccc2)CCO1)NC1CCSCC1 (configuration not stated) | -15.1% |
| CC1(C)OCC(CNC(=O)c2cnn(-c3cccc(Cl)c3Cl)c2N)O1 (configuration not stated) | 1.93% |
| CO[C@@H]1CCC[C@@H](NC(=O)CCCn2cncn2)[C@H]1O | 7.87% |
| CCOc1ccccc1NC(C)C(=O)N(C)Cc1cccc(F)c1 (configuration not stated) | 12.1% |
| NC(=O)C1=NC2=NS(=O)(=O)c3ccccc3N2N1Cc1ccc(Br)cc1 | 8.34% |
| CC(=O)N1CCCn2nc(CNC(=O)N3CCCCC3)cc2C1 | -3.91% |
| Cc1nccn1C1CCCN(C(=O)C2=NN(C)C(=O)CC2)C1 (configuration not stated) | -7.49% |
| O=C(O)C1CN(c2cncc(Cc3ccccc3)n2)C1 | 0.885% |
| CN(CCO)Cc1nnc(C2CCN(CC(C)(C)C)CC2)n1C | 1.89% |
| COCc1cn(CC2CCN(Cc3nc(C)c[nH]3)CC2)nn1 | 0.622% |
| NS(=O)(=O)c1ccc(NCc2ccccc2)cc1C(F)(F)F | 3.85% |
| O=C(c1ccc[nH]1)N1CC2(CCN(c3ncccn3)C2)C1 | 2.26% |
| Cc1c(CC(=O)N2CCN(C(C)C)CC2)nnn1-c1ccccc1 | -3.64% |
| O[C@@]1(CNCC2(Cn3cccn3)CC2)CCCN2CCCC[C@@H]21 | 4.13% |
| CN(C)c1ncc(-c2cncn2CCc2ccc3c(c2)OCCO3)cn1 | -1.04% |
| Cn1cnc2c(N3CCCC3)nc(C3CCN(CC4CC4)CC3)cc21 | -5.26% |
| c1cnc(Nc2cncc(C3CCCN(c4cnccn4)C3)n2)nc1 (configuration not stated) | -8.74% |

| SMILES | cytotoxicity at 10 µM |
| --- | --- |
| NC(=O)N1CCCN(C2CCCCc3ccccc32)CC1 (configuration not stated) | -43.9% |
| NC(=O)CN1CCCCC1c1nc(N)ncc1-c1cccc(F)c1 (configuration not stated) | -13.5% |
| CNCC(=O)Nc1cccc(-c2cnc(NCCO)nc2)c1 | -6.94% |
| O=C(CCn1ccc2ccccc21)N1CCC(Nc2cccnc2)CC1 | 9.08% |
| O=C(NC1CC1)C1CCN(c2nc3nc[nH]c(=O)c3s2)CC1 | -6.5% |
| O=S(=O)(c1ccc(Cl)cc1)N1CCN(CCCn2ccnc2)CC1 | -6.18% |
| Cc1cc(CNS(=O)(=O)CCCC#N)ccc1N(C)C | -5.18% |
| Cc1ncccc1NC(=O)[C@@H]1CCO[C@@H]2CCN(c3ccccc3)C[C@@H]21 | 6.7% |
| CC(C)N1CCC2(CC1)CC(CC(N)=O)c1ccc(F)cc12 (configuration not stated) | 12.8% |
| Fc1ccc(OCc2nnc([C@H]3CCN(Cc4cccnc4)C3)o2)cc1 | -5.72% |
| Clc1ccc(-c2cnc(CNC3CCc4ncnn4C3)o2)cc1 (configuration not stated) | -4.36% |
| NC(=O)CN1CCCC1c1ccccc1Br (configuration not stated) | 4.01% |
| COCCNC(=O)CCNc1ccc(Cl)cn1 | -5.22% |
| c1cnn(CCNCc2csc(-c3ccsc3)n2)c1 | 1.97% |
| Cc1nnc(NC(=O)NC(C)C(=O)NC2CCCC2)s1 (configuration not stated) | -0.334% |
| c1cnn(CC2CCCN2c2ncnc3ccsc23)c1 (configuration not stated) | 9.12% |
| CCc1nc(N2CCCC(O)(CO)CC2)ncc1C (configuration not stated) | 10.8% |
| CC(=O)NCc1cncc(C2CCCN2C2CCOCC2)n1 (configuration not stated) | 2.15% |
| COCC(=O)N1CCCC1c1cc(N2CCN(C(C)=O)CC2)cc(C)n1 (configuration not stated) | -9.41% |
| COCC1Cn2nnc(-c3cnn(C)c3)c2CN1Cc1ccc(C)o1 (configuration not stated) | 4.82% |
| CN(Cc1c(F)cccc1Cl)C(=O)c1cnn(CCN2CCOCC2)c1 | -4.2% |
| Cc1nc2c(c(C)c1CC(=O)NCc1ccco1)c(=O)[nH]n2C | -42.5% |
| CSCC(=O)N1CCCC(CO)(CC2CC2)C1 (configuration not stated) | 4.38% |

| SMILES | cytotoxicity at 10 µM |
| --- | --- |
| CN1CCN([C@@H]2CCN(Cc3cccc(-n4cccn4)c3)C[C@H]2O)CC1 | 8.42% |
| COc1nc(C)c(C(=O)N2CCN(c3ncccc3C)CC2)s1 | 2.87% |
| CCn1c(C)cc(C(=O)N2CCC(Nc3ccc(C)nn3)CC2)c1C | -5.52% |
| COc1ccc(CN2CCNC(=O)CC2)cc1SC(F)(F)F | 0.66% |
| Cc1ccc(-c2ccc(CC3NCCN(C)C3=O)cc2)cc1 (configuration not stated) | -25% |
| O=C(COc1ccccc1)N1CCC[C@]2(C[C@H](OCC3CC3)CO2)C1 | 8.68% |
| Cc1ccc(O)c(CN2CCCCC2CCN2CCOCC2)c1 (configuration not stated) | 4.25% |
| O=C(CN1CCCC1)Nc1c2c(cc3c1CCC3)CCC2 | -2.1% |
| Cc1nn(C)c(C)c1C1CCCN1C(=O)CCc1cscn1 (configuration not stated) | -3.66% |
| CN(Cc1nccn1C)C(CO)c1cccc(Br)c1 (configuration not stated) | -1.29% |
| Nc1ncnc2nc(C3CCCCN3)ccc12 (configuration not stated) | 5.74% |
| CC(C)CNC(=O)c1cc(Br)c2c(c1)OCCO2 | 6.7% |
| c1cncc(COCc2nnn3c2CN(Cc2ccsc2)CC3)c1 | 6.4% |
| Cc1nc(CN2CCO[C@@H]3CNCC[C@@H]3C2)cs1 | 4.47% |
| CCOCc1nc(CSc2ccncc2)n(C2CCN(C)CC2)n1 | -1.45% |
| Cc1oc(C)c(C(=O)NS(=O)(=O)c2ccc3c(c2)OCCO3)c1Br | 4.4% |
| O=C(Cc1cccc(O)c1)N1CCC2(CC1)c1ccccc1CC2O (configuration not stated) | 2.28% |
| CN(CCO)Cc1nnc(C2CCN(C(=O)c3cc[nH]c3)CC2)n1C | 1.37% |
| Cc1oncc1C(=O)N1CC[C@H]2[C@H]1CCN2Cc1ccccn1 | 6.15% |
| Cc1cc(C)n(CC2CN(CC3CCCC3)CCO2)n1 (configuration not stated) | -16.4% |
